Screens deposited in PubChem BioAssay by several laboratories.
Calb FLC: affects C. albicans growth with fluconazole. C. albicans CaCi-2 (fluconazole-resistant clinical isolate) + fluconazole, Alamar Blue growth, 48 h. growth inhibition, % (concentration not given with the values). actives 0.57% (n = 300,000);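 active means growth inhibition above about 58% in most replicates, limit read from the data, passing the limit was not always enough; inconclusive means exactly half the replicates above a set limit; inactive means most replicates below a set limit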;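 further: all wells also contain fluconazole at 8 µg/ml as a sub-toxic cotreatment; 0% = median of DMSO wells and 100% = median of geldanamycin control wells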
ALR H2O2 inh: human ALR oxidase inhibition via reduced H2O2 | P55789 | purified ALR, DTT oxidation, H2O2 HRP-luminol luminescence | inhibition, % (no concentration beside the values) | actives 3.8% (n = 290,000) | AID 485317;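 active means mean replicate inhibition above about 79%, with every replicate also reaching it, limit read from the data; inconclusive means only one of the two criteria met; inactive means mean below limit and not every replicate reaching it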
Target sequence (P55789 whole entry, looked up): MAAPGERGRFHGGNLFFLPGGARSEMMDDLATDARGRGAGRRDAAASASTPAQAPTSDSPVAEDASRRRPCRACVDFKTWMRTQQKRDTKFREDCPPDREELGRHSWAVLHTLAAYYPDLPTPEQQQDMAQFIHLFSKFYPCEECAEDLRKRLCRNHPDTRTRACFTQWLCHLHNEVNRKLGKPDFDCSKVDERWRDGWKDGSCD
UCH37 inh: blocks the human deubiquitinase UCH37; Q9Y5K5; AID 588478; purified proteasome/UCH37, Ub-AMC cleavage fluorescence; actives 0.33% (n = 330,000); inhibition, % (no concentration beside the values);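 active means mean inhibition over replicate wells above about 20%, limit read from the data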;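 further: 0% = compound-free wells with enzyme and 100% = wells lacking proteasome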
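Assay system: Proteasome-bound UCH37. Buffer or medium: pH 7.4 Tris-HCl (50 mM) with ovalbumin, ATP-MgCl2, DTT. Incubation: 30 min preincubation with enzyme, 25 min cleavage at room temperature. Measured by: fluorescence, ex 355 nm, em 460 nm. Read-out basis: percent inhibition. Control set: wells without proteasome as full block, compound-free enzyme plus substrate as uninhibited.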
NALP1 yeast inh: NALP1 inhibition. AID 2071. inhibition, % at 10 µM. actives 0.61% (n = 280,000). S. cerevisiae NALP1/ASC/caspase-1 growth, X-gal OD620, 72 h; in the data active means inhibition mostly above about 24%, no sharp cut-off; inactive means mostly below about 32%
NALP3 yeast inh: inhibitors of NALP3 inflammasome in yeast; actives 0.39% (n = 330,000); inhibition, % at 10 µM; Yeast reconstituted NLRP3/ASC/caspase-1, beta-gal luminescence, 24 h;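 active means inhibition of 50% or more; inactive means inhibition below 50%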;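 further: plate controls were induced DMSO wells for no effect and uninduced yeast grown without galactose for full effect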
ATG4B inhibitor: blocks human ATG4B protease cleavage of LC3 substrate. Q9Y4P1. inhibition, % at 8.33 µM. ATG4B cleavage of LC3-PLA2, NBD-HPC fluorescence, 1 h. AID 504462. actives 0.51% (n = 340,000); in the data active means inhibition above about 40%
Target sequence (Q9Y4P1 whole entry, looked up): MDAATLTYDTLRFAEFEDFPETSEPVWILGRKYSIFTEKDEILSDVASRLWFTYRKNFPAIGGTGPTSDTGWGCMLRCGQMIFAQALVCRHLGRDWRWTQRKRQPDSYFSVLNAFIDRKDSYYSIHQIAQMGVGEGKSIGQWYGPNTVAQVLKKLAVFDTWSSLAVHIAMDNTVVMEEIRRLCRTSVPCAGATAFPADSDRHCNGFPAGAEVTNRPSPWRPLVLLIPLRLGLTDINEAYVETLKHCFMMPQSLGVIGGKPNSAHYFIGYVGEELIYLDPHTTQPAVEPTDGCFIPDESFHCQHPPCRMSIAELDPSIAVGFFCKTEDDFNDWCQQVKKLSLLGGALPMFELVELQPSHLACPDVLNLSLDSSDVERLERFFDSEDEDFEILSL
Active calls of the source: *; i = inactive; ? = inconclusive; / = no result given. Compounds with a hit are over-represented: about 4.8% of the library has one in this group of screens.

SMILES	Calb FLC	ALR H2O2 inh	UCH37 inh	NALP1 yeast inh	NALP3 yeast inh	ATG4B inhibitor
COCCNS(=O)(=O)c1cccn1-c1ncc(C(F)(F)F)cc1Cl	-22.6	-1.0	5.8	40.2*	-9.0	-15.1
CCc1cccc(NC(=O)CCCn2nc(CC)n3c(cc4occc43)c2=O)c1	54.3	-2.3	4.0	13.7	10.8	-5.2
Cc1ccc2nc(C)c(=NO)c(C)nc2c1	/	/	0.1	/	/	/
Cc1cc(C=NNC(=O)C(=O)NCc2ccccn2)c(C)n1-c1ccccc1	/	/	7.9	/	/	/
COc1ccc(C=NNc2nncc3ccccc23)c(OC)c1	/	/	4.7	/	/	/
O=C(Nc1ccccc1N1CCOCC1)c1cc(F)cc(F)c1	97.1*	/	1.3	-9.5	1.4	-0.3
CCOc1cc(/C=C(\C#N)C(=O)NCC2CCCO2)ccc1OCC(N)=O (stereo not given)	105.1*	22.6	0.7	-0.5	17.5	-6.3
CCc1ccccc1NC(=O)CSc1nc(C)c(C)o1	6.4	98.8*	-0.2	18.6	32.6	-0.9
CN=C(C)C1=C(O)C(C(=O)OC)C(C)(C)CC1=O (stereo not given)	4.5	-4.7	0.7	13.7	4.2	5.4
O=C(NN=C1CCCC1)c1n[nH]c2c1CCC2	-16.8	3.6	1.9	7.9	5.0	-1.0
CC1(C)CC(NC(=O)N2c3ccccc3Sc3ccccc32)CC(C)(C)N1	2.3	98.8*	5.2	5.9	8.1	6.2
CCOC(=O)c1c(N=CC2C(=O)CCCC2=O)sc2c1CCCC2	/	/	-8.7	/	/	/
CC(CC(=O)Nc1ccc(Br)cc1)=NNC(=O)Cc1csc(N)n1	/	/	2.6	/	/	/
O=C1c2ccccc2NC(c2cnc3ccccc3n2)N1O (stereo not given)	104.2*	65.2	-2.2	-22.9	30.5	-5.1
CC(=O)C(=NNc1ccccc1)Sc1nnc(C(O)c2ccccc2)n1-c1ccccc1 (stereo not given)	/	/	9.4	/	/	/
COC(=O)NN=C(C)c1ccc(OC(F)F)cc1OC(F)F	/	/	-2.2	/	/	/
CSc1ccc(/C=C/C(=O)c2ccc(NC(C)=O)cc2)cc1	0.7	6.1	3.0	53.2*	22.2	-6.4
Cc1occc1C(=O)NNC(=S)Nc1cccc([N+](=O)[O-])c1	-6.6	98.0*	4.1	8.0	-11.0	-9.3
CC1CCCC(C)N1N=Cc1ccc(C(=O)O)cc1 (stereo not given)	/	/	1.5	/	/	/
COCCn1cnnc1SCC(=O)Nc1ccc(N2CCCCC2)cc1	/	95.4*	3.1	/	8.6	-14.8
CC(NC(=O)c1ccco1)C(c1cccs1)N1CCN(c2ccccc2F)CC1 (stereo not given)	-1.0	5.1	2.9	7.0	4.1	8.0
Cc1nnc(N2C(=O)C(O)=C(C(=O)c3ccco3)C2c2cccc([N+](=O)[O-])c2)s1 (stereo not given)	37.7	/	13.4	13.2	-1.4	6.6
CC(=O)Nc1ccc(NC(C)=O)s1	-8.1	87.0*	0.4	15.6	18.5	-5.1
Cc1ccc(C(=O)CC(=O)c2ccc(C(C)(C)C)cc2)cc1	108.5*	0.2	6.4	13.2	-5.9	2.9
Cc1ccccc1CN(c1ccc(C(=O)NCc2cccnc2)cc1)S(C)(=O)=O	?	95.8*	-0.6	14.5	26.7	-8.7
SMILES	Calb FLC	ALR H2O2 inh	UCH37 inh	NALP1 yeast inh	NALP3 yeast inh	ATG4B inhibitor
COc1ccc(N(CC(=O)NCc2ccc(F)cc2)C(=O)c2snc(C(N)=O)c2N)cc1OC	14.9	-12.1	-7.5	20.9	9.8	9.5
COc1ccc(NCc2cc(=O)[nH]c3ccccc23)cc1	-4.2	99.0*	4.3	25.7	11.9	4.4
CC1CCc2nc3ccccc3c(C(=O)OCC(=O)NC3CCS(=O)(=O)C3)c2C1 (stereo not given)	-5.7	-7.3	-6.4	-9.2	-0.8	-9.2
Cc1ccsc1C=NNC(=O)c1nnn(-c2nonc2N)c1CN(C)c1ccccc1	/	/	4.7	/	/	/
CCN1CCCc2cc(CN(CCN3CCOCC3)C(=S)Nc3ccc(OC)cc3)ccc21	-7.7	99.3*	5.2	6.2	11.6	-5.5
Cc1ccccc1CSCC(=O)NCc1ccco1	-2.4	88.4*	1.1	11.5	20.5	10.7
S=c1[nH]nc(COc2ccccc2)n1/N=C/c1ccc(Br)s1	-4.5	95.1*	/	-3.1	34.8	3.4
COc1cc(/C=C2\C(=O)NN(c3ccc(C)cc3)C2=O)cc([N+](=O)[O-])c1O	-36.3	98.7*	16.0	1.0	-48.1	18.8
CCCc1ccc(OCC(=O)Nc2cc(S(=O)(=O)CC)ccc2O)cc1	90.1*	1.3	1.1	-6.6	20.9	-1.2
O=C(O)c1ccc(-c2nc(-c3ccccc3)c(-c3cccs3)[nH]2)cc1	-5.0	0.4	i	/	-39.6	12.7
O=C(NN=Cc1ccc([N+](=O)[O-])o1)c1cn(-c2ccccc2)nc1-c1ccccc1	/	/	7.9	/	/	/
Oc1ccc(C=Nn2cc(-c3ccccc3)[nH]c2=S)cc1	/	/	-1.6	/	/	/
Cc1cc(Br)cc(C=NNC(=O)c2ccc3c(c2)OCO3)c1O	/	/	1.5	/	/	/
O=C(NCCC1=CCCCC1)C1CCN(S(=O)(=O)c2cnc[nH]2)CC1	/	-8.1	20.4*	8.7	22.1	-18.6
Cc1c(-c2ccccc2)nc2ccccc2c1C(=O)Oc1ccc([N+](=O)[O-])cc1	2.5	-2.1	2.8	24.2	10.8	6.2
CN1CCCC1CCNc1ccc2sc3ccccc3c(=O)c2c1 (stereo not given)	-14.5	97.8*	-1.4	/	11.3	6.1
Cc1c(O)ccc(/C(Cc2ccc3ccccc3n2)=N\O)c1O	13.6	27.7	/	-11.1	13.8	-12.8
Cc1cc(NS(=O)(=O)c2ccc(NC(=O)CCCOc3ccccc3C)cc2)nc(C)n1	1.1	98.8*	2.8	10.2	20.8	-9.2
O=[N+]([O-])c1ccc(-c2ccc(C=NNc3nc(NCc4ccccc4)nc(N4CCOCC4)n3)o2)cc1	/	/	5.4	/	/	/
C[C@H](NC(=O)OC(C)(C)C)c1nnc(SCC(=O)Nc2cccc(Cl)c2)o1	-16.9	95.6*	-1.3	15.2	26.5	-11.4
O=C(NCc1ccc(Cl)cc1)c1n[nH]c([N+](=O)[O-])c1Cl	97.0*	12.1	/	12.2	10.7	-11.2
COC(=O)C(C)Sc1nnc(Cc2cc(=O)[nH]c(=O)[nH]2)n1-c1cccc(OC)c1 (stereo not given)	1.5	27.4	0.1	-19.6	6.7	-4.8
Oc1ccc(C=NNc2ncnc3c2ncn3Cc2ccccc2)cc1O	/	/	1.5	/	/	/
COc1ccccc1NC1C=CS(=O)(=O)C1 (stereo not given)	-4.5	76.3*	1.9	8.7	-3.1	0.7
Cc1ccc(S(=O)(=O)N2CCN(c3ncccn3)CC2)c(C)c1	4.5	-6.1	2.1	/	37.6	-2.2
COc1cc(-c2cc(=O)c3c(O)cc(O)cc3o2)ccc1O	-1.8	-9.5	3.5	-13.2	20.9	-13.2
CCS(=O)(=O)c1ccc(O)c(NC(=O)COc2ccc(OC)cc2)c1	-11.6	5.4	0.9	33.9	-0.7	-5.1
Cc1ccc(NC(=O)Nc2cccs2)nc1	0.7	98.4*	5.1	19.6	15.3	-11.8
Cc1cc(C)c2c(=O)[nH]c(SCC(=O)Nc3ccc(N(C)C)cc3)nc2n1	8.4	99.3*	3.9	20.3	11.5	-7.4
